From ChEMBL document CHEMBL1145048, “Functionalized glycomers as growth inhibitors and inducers of apoptosis in human glioblastoma cells” (J Med Chem, 2003)

How the values were obtained:
Type in all cases: functional, cell-based
[1] = Glycomer activity determined as growth inhibition of human glioblastoma LN18 cells
In short: (§1)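 Cells grown 24 h with FCS, then 24 h without FCS, then exposed to glycomers at increasing concentrations in serum-free medium for 24 h. MTT at 0.2 mg/mL was added for the last 2 h, formazan was dissolved in 0.1 N HCl/2-propanol and read at 540 nm. Growth inhibition = treated/control MTT reduction. IC50 is the concentration giving 50% inhibition from dose–response curves. Triplicate, mean ± SD.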

[2] = Glycomer activity determined as growth inhibition of human glioblastoma LNZ308 cells; in short: as §1
[3] = Apoptosis index was determined against human glioblastoma LN18 cells at concentration of 25 uM after total exposure time of 24 hours
In short: (§2)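 Cells seeded to half confluence in DMEM-10% FCS for 24 h, then held 24 h without FCS before glycomer addition in serum-free medium. At the end of the incubation, histone-associated DNA fragments (mono- and oligonucleosomes) in still-adherent cells were measured by photometric ELISA (absorbance 405 nm). Apoptosis index = absorbance of treated / untreated wells, untreated set at 1.00. Done in triplicate.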

[4] = Efficacy index was evaluated as ratio of apoptosis index to MTT reduction for human glioblastoma LN18 cells at 11.3 uM concentration
In short: (§3)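 Cells grown 24 h with FCS, then deprived of FCS for 10 h, then exposed to glycomers for 12 h. In adherent cells, MTT reduction (540 nm), [3H]-thymidine incorporation (cpm) and nucleosome-fragment apoptosis index (treated vs control) were measured. Efficacy index = ratio of thymidine incorporation or apoptosis index to MTT reduction.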

[5] = Efficacy index was evaluated as ratio of inhibition of DNA synthesis (3HT incorporation) to inhibition of growth(MTT) for human glioblastoma LN18 cells at 0 uM concentration; in short: as §3
[6] = Efficacy index was evaluated as ratio of apoptosis index to MTT reduction for human glioblastoma LN18 cells at 0 uM concentration; in short: as §3
[7] = Efficacy index was evaluated as ratio of inhibition of DNA synthesis (3HT incorporation) to inhibition of growth(MTT) for human glioblastoma LN18 cells at 11.3 uM concentration; in short: as §3
[8] = Apoptosis index was determined against human glioblastoma LN18 cells at concentration of 11 uM after total exposure time of 15 hours; in short: as §2
[9] = Apoptosis index was determined against human glioblastoma LNZ308 cells at concentration of 11 uM after total exposure time of 15 hours; in short: as §2
[10] = Efficacy index was evaluated as ratio of apoptosis index to MTT reduction for human glioblastoma LNZ308 cells at 22.5 uM concentration; in short: as §3
[11] = Efficacy index was evaluated as ratio of inhibition of DNA synthesis (3HT incorporation) to inhibition of growth(MTT) for human glioblastoma LN18 cells at 22.5 uM concentration; in short: as §3
[12] = Efficacy index was evaluated as ratio of apoptosis index to MTT reduction for human glioblastoma LNZ308 cells at 0 uM concentration; in short: as §3
[13] = Efficacy index was evaluated as ratio of inhibition of DNA synthesis (3HT incorporation) to inhibition of growth(MTT) for human glioblastoma LNZ308 cells at 11.3 uM concentration; in short: as §3
[14] = Efficacy index was evaluated as ratio of inhibition of DNA synthesis (3HT incorporation) to inhibition of growth(MTT) for human glioblastoma LN18 cells at 4.5 uM concentration; in short: as §3
[15] = Efficacy index was evaluated as ratio of apoptosis index to MTT reduction for human glioblastoma LNZ308 cells at 4.5 uM concentration; in short: as §3
[16] = Efficacy index was evaluated as ratio of apoptosis index to MTT reduction for human glioblastoma LN18 cells at 22.5 uM concentration; in short: as §3
[17] = Efficacy index was evaluated as ratio of apoptosis index to MTT reduction for human glioblastoma LN18 cells at 4.5 uM concentration; in short: as §3
[18] = Efficacy index was evaluated as ratio of apoptosis index to MTT reduction for human glioblastoma LNZ308 cells at 11.3 uM concentration; in short: as §3
[19] = Efficacy index was evaluated as ratio of inhibition of DNA synthesis (3HT incorporation) to inhibition of growth(MTT) for human glioblastoma LNZ308 cells at 22.5 uM concentration; in short: as §3
[20] = Apoptosis index was determined against human glioblastoma LNZ308 cells at concentration of 25 uM after otal exposure time of 24 hours; in short: as §2

| Compound | IC50 ([1]; Homo sapiens, LN-18) [µM] | IC50 ([2]; Homo sapiens, LNZ308) [µM] | also measured |
| --- | --- | --- | --- |
| CO[C@@H]1[C@H](O)[C@H](Oc2ccc(I)cc2)O[C@@H](COS(=O)(=O)c2cccc(C(F)(F)F)c2)[C@H]1O | > 50 | > 50 | – |
| C=CCO[C@H]1[C@H](O)[C@H](COS(=O)(=O)c2cccc(C(F)(F)F)c2)O[C@@H](Oc2ccc(I)cc2)[C@H]1OC(C)=O | 12.5 | 13 | – |
| C=CCO[C@H]1[C@@H](O)[C@H](COCc2ccccc2)O[C@@H](Oc2ccc(I)cc2)[C@H]1OC(=O)CCC | 20 | 37 | – |
| CCCO[C@H]1[C@H](O)[C@H](COCc2ccccc2)O[C@@H](Oc2ccc(OC)cc2)[C@H]1OC(C)=O | > 50 | > 50 | – |
| C=CCO[C@@H]1[C@H](O)[C@H](Oc2ccc(Br)cc2)O[C@@H](COCc2ccccc2)[C@H]1O | > 50 | > 50 | Apoptosis index [3]: 1.19 |
| CCCC(=O)O[C@@H]1[C@H](Oc2ccc(I)cc2)O[C@@H](COCc2ccccc2)[C@@H](O)[C@@H]1OCCO | > 50 | > 50 | – |
| C=CCO[C@H]1[C@H](O)[C@H](COS(=O)(=O)c2cccc(C(F)(F)F)c2)O[C@@H](Oc2ccc(I)cc2)[C@H]1OC(=O)CCC (stereo in doubt; 16a) | 40 | 29 | – |
| C=CCOC1C(O)C(CNS(=O)(=O)c2cccc(C(F)(F)F)c2)OC(Oc2ccc(I)cc2)C1OC(=O)CC (stereo unspecified) | – | – | Efficacy index [4]: 1.63; Efficacy index [5]: 16.2; Efficacy index [6]: 0.93; Efficacy index [7]: 0.07; Apoptosis index [8]: 0.98; Apoptosis index [9]: 1.45; Efficacy index [10]: 6.18; Efficacy index [11]: 0.47; Efficacy index [12]: 0.95; Efficacy index [13]: 0.64; Efficacy index [14]: 3.11; Efficacy index [15]: 0.72; Efficacy index [16]: 8.43; Efficacy index [17]: 0.88; Efficacy index [18]: 1.81; Efficacy index [19]: 0.35 |
| C=CCO[C@H]1[C@H](O)[C@H](COCc2ccccc2)O[C@@H](Oc2ccc(OC)cc2)[C@H]1OC(C)=O | > 50 | > 50 | – |
| CCCC(=O)O[C@@H]1[C@H](Oc2ccc(I)cc2)O[C@@H](COS(=O)(=O)c2cccc(C(F)(F)F)c2)[C@@H](O)[C@@H]1OC | 26 | 22 | – |
| CCCO[C@@H]1[C@H](O)[C@H](Oc2ccccc2)O[C@@H](COCc2ccccc2)[C@H]1O | > 50 | > 50 | Apoptosis index [3]: 1.29 |
| C=CCO[C@H]1[C@H](O)[C@H](COS(=O)(=O)c2cccc(C(F)(F)F)c2)O[C@@H](Oc2ccc(I)cc2)[C@H]1OC(=O)CCC (stereo in doubt; 8c) [listing 1 of 2 here] | – | – | IC50 ([1]; ln18): 43 µM; IC50 ([2]; lnz308): 41 µM |
| C=CCO[C@@H]1[C@H](OC(=O)CC)[C@H](Oc2ccc(I)cc2)O[C@@H](COS(=O)(=O)c2cccc(C(F)(F)F)c2)[C@H]1OCc1ccc(OC)cc1 | > 50 | > 50 | – |
| C=CCO[C@H]1[C@H](O)[C@H](COS(=O)(=O)c2cccc(C(F)(F)F)c2)O[C@@H](Oc2ccc(I)cc2)[C@H]1OC(=O)CCC (stereo in doubt; 8c) [listing 2 of 2 here] | – | – | Apoptosis index [20]: 0.41; Apoptosis index [3]: 0.44 |
| C=CCO[C@@H]1[C@H](O)[C@H](Oc2ccc(I)cc2)O[C@@H](COS(=O)(=O)c2cccc(C(F)(F)F)c2)[C@H]1O | 21 | 19 | – |
